According to the EternaBench riboswitch data:

System: MS2 coat protein
Experiment: apparent Kd, MS2 coat protein; higher = weaker binding; RNA-MaP array; FMN 200 µM where present
How it was run: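 The apparent Kd comes from binding curves fitted cluster by cluster, filtered, and summarised as a median. Those curves followed SNAP-549-labelled MS2 coat protein from 0.7 or 1.5 nM, doubling to 3 µM, on Illumina sequencing-chip clusters where stalled E. coli RNA polymerase had transcribed the designs, without and then with constant ligand. The buffer was 100 mM Tris-HCl pH 7.5, 80 mM KCl, 4 mM MgCl2, BSA, DTT, yeast tRNA and Tween-20, and green signal was normalised to red-channel RNA signal and control-cluster median Fmax.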

[1] = designed as: OFF switch for flavin mononucleotide, no ligand
[2] = ligand present: flavin mononucleotide, designed as: OFF switch for flavin mononucleotide
[3] = designed as: ON switch for flavin mononucleotide, no ligand
[4] = ligand present: flavin mononucleotide, designed as: ON switch for flavin mononucleotide

“GAAUACCUAGGAUAUACAUGAGGAUCACCCAUGUCAGUAGACUCGGAAAAGUCUCUCAGUAGAAGGAGGACCAG” was tested. Which “apparent Kd” value [1] did it give?
Its value is 35.2 nM.

And the “apparent Kd” value [2]?
Its value is 79.3 nM.

How did the “apparent Kd” value [3] turn out when “GUUUUGUAAGAGAAGGAGGACUUCAUGAGGAUCACCCAUGUGUUAGUACUUAGGAUAUUUGACAACAUGAGGAUCACCCAUGUC” was run?
Its value is 57.8 nM.

What about the “apparent Kd” value [4] of the same sequence?
The value was 57.9 nM.

For “CCAUGGAAUGUAGGAUAUGACUGACAAAGUCAGUUAGAAGGACAUGAGGAUCACCCAUGUAGGAAACAACCACAUAAACCAUGG”, which “apparent Kd” value [1] is on record?
Its value is 7.62 nM.

What about the “apparent Kd” value [2] of the same sequence?
Its value is 6.97 nM.

Which results are given for “GCACAUGGCAUAGGAUAUAGAACGAUAGUUGAAAUAGAUUGUUGGAAUUUACUAGAAGGAUGAGACAUGAGGAUCACCCAUGUA”?
apparent Kd [3]: 34.9 nM; apparent Kd [4]: 28.6 nM

How did the “apparent Kd” value [1] turn out when “GGAAAUUAGCAAGGAUAUCGGCUCACUAUAACUUUAUGCCCUAGGACAUGAGGAUCACCCAUGUACGAGAAGGUGCUAACUACA” was run?
Its value is 28.9 nM.

And the “apparent Kd” value [2]?
The value was 30.7 nM.

For “AAUAAACUCACAGGAUAUAGCAGCGGUCGCGUGAACUUACAGGCGACGAGGCUAGAAGGGUGACCACAUGAGGAUCACCCAUGU”, which “apparent Kd” value [3] is on record?
The value was 817 nM.

And the “apparent Kd” value [4]?
Its value is 219 nM.

With “UAUAUAUAGUAAGGAUAUGUAUAUAUUUGAUAAACAGAAGGUACUGACAUGAGGAUCACCCAUGUUUUAGUGUGGGCAUGUAGA” as the sequence, how does the “apparent Kd” value [1] read?
The value was 62.8 nM.

What about the “apparent Kd” value [2] of the same sequence?
The value was 78.6 nM.

Which “apparent Kd” value [3] does the source give for “GGGAAUAAACCCGUCUCCGCUCAACCAGAAGGGCACGAUAAUAUUACAUGAGGAUCACCCAUGUUGCAGGAUAUGGUGAGCCUC” here?
The value was 191 nM.

What about the “apparent Kd” value [4] of the same sequence?
The value was 52.9 nM.

“CGGCGGAAAGGAUAUGCAGUAAUAUCAAAAUGUGGGCCACGACAUGAGGAUCACCCAUGUAGAAGGUUCAGCCA” was tested. Which “apparent Kd” value [1] did it give?
The value was 16 nM.

And the “apparent Kd” value [2]?
Its value is 13.6 nM.

Which results are given for “GUGGACGUCGUAGGAUAUGUAGGAUAUUCCUACAUGAGGAUCACCCAUGUUGAAAUGGAAGAAGGACAGAAGGACGAUGUCCAG”?
apparent Kd [3]: 58.5 nM; apparent Kd [4]: 12.7 nM

With “CUUCCAGUUGCAGGAUAUCGGGAGGAGAGAUUACGAGAAGGGCAACAUGAGGAUCACCCAUGUAUGUGCUUGGGACAACCUAUC” as the sequence, how does the “apparent Kd” value [1] read?
Its value is 13.2 nM.

And the “apparent Kd” value [2]?
The value was 38.2 nM.

What does the source list for “AGACUGCGUAGAAUUAGCAGCCGGCAGGAUAUGACAUGAGGAUCACCCAUGUGAACUCCAUUGGGUCAGAAGGGCCACGACACA”?
apparent Kd [1]: 21.8 nM; apparent Kd [2]: 147 nM

What does the source list for “AGGGAUAAAGGAUAUACAUGAGGAUCACCCAUGUUGAGGAAGGUUAGAGGUGGCGAUAGUAGAAGGUUAGGUAG”?
apparent Kd [1]: 89.2 nM; apparent Kd [2]: 54.7 nM

For “GAUCCACAUGAGGAUCACCCAUGUGAGGAUAUGAUACUAUGUACUUCGGUACAUAGUAUCAGAAGGCACAGGUC”, which “apparent Kd” value [1] is on record?
The value was 51.4 nM.

What about the “apparent Kd” value [2] of the same sequence?
The value was 160 nM.

With “GGGUACAUCGGAGGAUAUCAUGUAAAUACAUGAGGAUCACCCAUGUCGCUGGAGACAUCGGAGAUUGAGAAGGCCGAUGUACCG” as the sequence, how does the “apparent Kd” value [3] read?
Its value is 26.6 nM.

And the “apparent Kd” value [4]?
Its value is 303 nM.

For “GGAUAGGACAGAGGAUAUAGGUGCUAGAGAUACUAGCAAAAUUUCCUCACAUGAGGAUCACCCAUGUAGAAGGCUGUCCUAUCG”, which “apparent Kd” value [1] is on record?
The value was 11.5 nM.

And the “apparent Kd” value [2]?
The value was 25.4 nM.

How did the “apparent Kd” value [1] turn out when “AUUAUGACCGAGUUAUAACUCUAAACAUGAGGAUCACCCAUGUAGGAUAUCAGCACGAUAAGUGCUGAGAAGGACAUCUCGGUC” was run?
The value was 16.4 nM.

And the “apparent Kd” value [2]?
Its value is 18.1 nM.

How did the “apparent Kd” value [3] turn out when “UGCAUGUAGGAGAAGGAGGACUUCAUGAGGAUCACCCAUGUGUUAGGACUUAGGAUAUUUGACGACAUGAGGAUCACCCAUGUG” was run?
Its value is 80.1 nM.

And the “apparent Kd” value [4]?
The value was 71.9 nM.

“ACCUUACUGGUCAGGAUAUACAGUCUUUGGUGUGUGUAGAAGGGACAUGAGGAUCACCCAUGUAGGUUGCAUUA” was tested. Which “apparent Kd” value [1] did it give?
The value was 164 nM.

And the “apparent Kd” value [2]?
The value was 172 nM.

For “ACCAAUGCAGGAUAUACAUGAGGAUCACCCAUGUAUAACCUACAUAGAUGAUUAUUAUGUAGAAGGGUAUUGGA”, which “apparent Kd” value [1] is on record?
The value was 13.2 nM.

And the “apparent Kd” value [2]?
The value was 12.9 nM.

Which “apparent Kd” value [3] does the source give for “GGUCGUCACAUUAACAUGAGGAUCACCCAUGUCUCUAGACAUGAGGAUAUGGAUCCUAAUUGGAUCCAGAAGGCAUGGACGACC” here?
The value was 1490 nM.

What about the “apparent Kd” value [4] of the same sequence?
Its value is 142 nM.

What does the source list for “UGGUCCCAGCGUUUGCUGGCCGCUCCAGAAGGCGAUCCAACAUGAGGAUCACCCAUGUCACCGAUCGAGGAUAUGGUUAAGGAU”?
apparent Kd [3]: 242 nM; apparent Kd [4]: 25.4 nM

How did the “apparent Kd” value [3] turn out when “GUGGUGGGUUGAGGAUAUUGGUUGUUGUUGUCCCACAUGAGGAUCACCCAUGUGGGUUGUGGUUUUGAGAAGGUUGGUUGCCGG” was run?
The value was 18.8 nM.

What about the “apparent Kd” value [4] of the same sequence?
The value was 16.6 nM.

Which results are given for “GCCAGAGCAGGAUAUUCAAUAUUCCACAUGAGGAUCACCCAUGUCCUGCGAAAGCAGGAGGGAGAAGGGCUCUGGC”?
apparent Kd [1]: 69.5 nM; apparent Kd [2]: 25.5 nM

Which “apparent Kd” value [1] does the source give for “AUAAUUAUAUAUUUGGCAAGAAUCAGAAGGCGUUACAUGAGGAUCACCCAUGUUUUGUAUAGUAACGAGGAUAUGAUAUGGAAA” here?
Its value is 16.3 nM.

And the “apparent Kd” value [2]?
The value was 12.7 nM.

Which results are given for “AGAGACCUCACAGGAUAUGCUGGACUUUGUCCAGCAGAAGGGUGAAAACAUGAGGAUCACCCAUGUAUGGUCUCCAAAUUUAAG”?
apparent Kd [3]: 182 nM; apparent Kd [4]: 13.5 nM

For “AGAACAUGAGGAUCACCCAUGUAAAGGUCGGUCAAUAAGGGUGAGGAUAUGCUUAAAAUAAGGUAGCAGAAGGUACUUGGUGCA”, which “apparent Kd” value [3] is on record?
The value was 398 nM.

And the “apparent Kd” value [4]?
The value was 508 nM.
